Measured values published in the array DNA melting data of Ke et al. (doi:10.1101/2024.01.08.574731).

What was measured:
[1] = folding enthalpy; higher = less favourable; fluorescence melt of hairpins on a sequencing array, two-state fit; conditions: sodium 0.088 M
In short: (§1)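 Folding enthalpy and melting temperature come from bootstrapped two-state fits to Cy3 fluorescence of library hairpins carrying annealed Cy3 and quencher oligos on a sequenced MiSeq flow cell. Imaging was done in 50 mM Na-HEPES pH 8.0, 25 mM NaCl, stepping by 2.5 °C up to 60 °C, and signals were normalised to pre-quench Cy3 and to control constructs. Results of four replicates were combined by inverse variance, and fitted temperatures were raised by 9.35 °C to match UV melts.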

[2] = melting temperature; fluorescence melt of hairpins on a sequencing array, two-state fit, raised by 9.35 °C to match UV melts; conditions: sodium 0.088 M
In short: as §1

## GCGGAGGGAAACCTCCAC (.(((((....))))).)
[1]
  folding enthalpy: -15.4 kcal/mol
[2]
  Tm: 45.7 °C

## CGATGCCGGAAACGGTCG (((..(((....))))))
[1]
  folding enthalpy: -10 kcal/mol
[2]
  Tm: 32.7 °C

## GTCCCCGAAAGGGCAGAC ((((((....)))..)))
[1]
  folding enthalpy: -13 kcal/mol
[2]
  Tm: 36.7 °C

## GCACACGAAAGTGCCTGC ((((((....)))..)))
[1]
  folding enthalpy: -13.2 kcal/mol
[2]
  Tm: 34.7 °C

## GAACGTGGAAACACATTC (((.(((....))).)))
[1]
  folding enthalpy: -17.1 kcal/mol
[2]
  Tm: 32.9 °C

## GATCTCGAGAGAGATC ((((((....))))))
[1]
  folding enthalpy: -32.6 kcal/mol
[2]
  Tm: 63.7 °C

## GACTATGGAAACACAGTC ((((.((....)).))))
[1]
  folding enthalpy: -19.1 kcal/mol
[2]
  Tm: 33 °C

## GATCGAGTAGTCGATC ((((((....))))))
[1]
  folding enthalpy: -34.3 kcal/mol
[2]
  Tm: 55.9 °C

## GGGTATGGAAACGTATCC ((.((.(....).)).))
[1]
  folding enthalpy: -19.8 kcal/mol
[2]
  Tm: 30.5 °C

## GAGCCCGAAAGGGCCTC ((((((....))).)))
[1]
  folding enthalpy: -8.72 kcal/mol
[2]
  Tm: 58.9 °C

## GAATTTGGAAACAGATTC ((((.((....)).))))
[1]
  folding enthalpy: -25.2 kcal/mol
[2]
  Tm: 33.3 °C

## GCTGGGCGAAAGCTCCGC ((.(.((....)).).))
[1]
  folding enthalpy: -20.4 kcal/mol
[2]
  Tm: 41.8 °C

## GGAATCGGAAACGGTTCC ((((.((....)).))))
[1]
  folding enthalpy: -44.5 kcal/mol
[2]
  Tm: 52.2 °C

## GGTGCCGGAAACGGCATC (.(((((....))))).)
[1]
  folding enthalpy: -15.1 kcal/mol
[2]
  Tm: 62.4 °C

## GTTGCCGAAAGGCCAAC ((((((....))).)))
[1]
  folding enthalpy: -14.4 kcal/mol
[2]
  Tm: 47.3 °C

## GAACGGGAAACCGTTC ((((((....))))))
[1]
  folding enthalpy: -37.1 kcal/mol
[2]
  Tm: 62.8 °C

## CGAACGCGGAAACGCTCG (((..(((....))))))
[1]
  folding enthalpy: -17.2 kcal/mol
[2]
  Tm: 40.5 °C

## GCGTCCGGAAACGGATGC ((.((((....)))).))
[1]
  folding enthalpy: -37.3 kcal/mol
[2]
  Tm: 65.1 °C

## GGTGGCCGAAAGGCACC (((.(((....))))))
[1]
  folding enthalpy: -18.5 kcal/mol
[2]
  Tm: 61.8 °C

## GGTGGTACGAAAGTAACC (((..(((....))))))
[1]
  folding enthalpy: -19 kcal/mol
[2]
  Tm: 43.8 °C

## GATCGTGTAAACGATC ((((((....))))))
[1]
  folding enthalpy: -42.2 kcal/mol
[2]
  Tm: 66.5 °C

## GCCCAGACGAAAGTCGGC (((..(((....))))))
[1]
  folding enthalpy: -15.7 kcal/mol
[2]
  Tm: 49.6 °C

## GCATGCGAAAGCAAATGC ((((((....)))..)))
[1]
  folding enthalpy: -24.9 kcal/mol
[2]
  Tm: 52.6 °C

## CGCCCGCGGAAACGCGCG (((..(((....))))))
[1]
  folding enthalpy: -8.68 kcal/mol
[2]
  Tm: 42.4 °C

## GAGCGGCGAAAGCCTCTC (((.(((....))).)))
[1]
  folding enthalpy: -20.5 kcal/mol
[2]
  Tm: 51.7 °C

## GATCCACAGATGGATC ((((((....))))))
[1]
  folding enthalpy: -38.6 kcal/mol
[2]
  Tm: 49 °C

## GCCGCCGGAAACGACGGC ((((.((....)).))))
[1]
  folding enthalpy: -33.7 kcal/mol
[2]
  Tm: 67 °C

## GTTAAGGAAACTTAAC ((((((....))))))
[1]
  folding enthalpy: -29 kcal/mol
[2]
  Tm: 43 °C

## GGCGCGACGAAAGTCGCC (((..(((....))))))
[1]
  folding enthalpy: -5.55 kcal/mol
[2]
  Tm: 51.9 °C

## GGACTACGAAAGTATCC (((.(((....))))))
[1]
  folding enthalpy: -21.5 kcal/mol
[2]
  Tm: 36.8 °C

## GCGACTCGAAAGAGCCGC (((.(((....))).)))
[1]
  folding enthalpy: -47 kcal/mol
[2]
  Tm: 60.2 °C

## GATCTAAGGTAGATC ((((((...))))))
[1]
  folding enthalpy: -20.8 kcal/mol
[2]
  Tm: 37.6 °C

## GATCACGCGCGTGATC ((((((....))))))
[1]
  folding enthalpy: -62 kcal/mol
[2]
  Tm: 62.7 °C

## GATCTCCCAAGAGATC ((((((....))))))
[1]
  folding enthalpy: -34.3 kcal/mol
[2]
  Tm: 53.4 °C

## GGTGCAGAAATGCACC ((((((....))))))
[1]
  folding enthalpy: -25.9 kcal/mol
[2]
  Tm: 68 °C

## GAGATCCCGAAAGGGCTC (((..(((....))))))
[1]
  folding enthalpy: -12 kcal/mol
[2]
  Tm: 34.9 °C

## GGTTTGTCGAAAGACACC (((..(((....))))))
[1]
  folding enthalpy: -10.9 kcal/mol
[2]
  Tm: 31.2 °C

## GGGGCCGAAAGGCTCCCC ((((((....)))..)))
[1]
  folding enthalpy: -11.7 kcal/mol
[2]
  Tm: 65 °C

## GCAAGACGAAAGTCATGC (((.(((....))).)))
[1]
  folding enthalpy: -32.2 kcal/mol
[2]
  Tm: 54.4 °C

## GATCAGACTACTGATC ((((((....))))))
[1]
  folding enthalpy: -33 kcal/mol
[2]
  Tm: 49.1 °C

## GATCGCTTGCGCGATC ((((((....))))))
[1]
  folding enthalpy: -30.3 kcal/mol
[2]
  Tm: 67.1 °C

## GCGAAAGCGAAAGCTCGC (((..(((....))))))
[1]
  folding enthalpy: -24.2 kcal/mol
[2]
  Tm: 56.3 °C

## GTCCGCGAAAGCGCTGAC ((((((....)))..)))
[1]
  folding enthalpy: -10.6 kcal/mol
[2]
  Tm: 38.2 °C

## GATCGCGCGGCGATC ((((((...))))))
[1]
  folding enthalpy: -34.6 kcal/mol
[2]
  Tm: 68.5 °C

## GTCTGCGAAAGCATAGAC ((((((....)))..)))
[1]
  folding enthalpy: -19.9 kcal/mol
[2]
  Tm: 45.9 °C

## GAGAACGGAAACGTCCTC (((.(((....))).)))
[1]
  folding enthalpy: -24.5 kcal/mol
[2]
  Tm: 40.2 °C
